Measurements collected from several papers.
Protocols differ between the studies behind these lines.
AVPR2: Vasopressin V2 receptor (AVPR2, Homo sapiens, UniProt P30518)
Transmembrane protease serine 6: Transmembrane protease serine 6 (Homo sapiens, UniProt Q8IU80)
AGTR1: Type-1 angiotensin II receptor (AGTR1, Homo sapiens, UniProt P30556)
NPY1R: Neuropeptide Y receptor type 1 (NPY1R, Homo sapiens, UniProt P25929)

Compound	target	test	conditions	inhibition [%]
COc1ccc(S(=O)(=O)N2CCCCC2)cc1C	AVPR2	ligand displacement, radioligand	10 µM	< 30
c1ccc(C(NCCNC(c2ccccc2)c2ccccc2)c2ccccc2)cc1	AVPR2	cell-free assay	10 µM	29
Clc1ccc2c(C3CCN(CCc4c[nH]c5ccccc45)CC3)c[nH]c2c1	Neuronal acetylcholine receptor; alpha4/beta2 (Homo sapiens, UniProt P17787+P43681)	ligand displacement, radioligand	10 µM	3
Cn1cc(-c2cccc(N3CCc4c(sc5c4CC(C)(C)C5)C3=O)c2CO)cc(Nc2ccncn2)c1=O	Protein kinase C delta type (PRKCD, Homo sapiens, UniProt Q05655)	enzyme activity, inhibitor	1 µM	1
CCN(CC)CCCC[C@H](NC(=O)[C@H](CC(C)C)NC(=O)[C@H](C)NC(=O)[C@H](Cc1ccccc1)NC(=O)c1ccc(C(C)(C)C)cc1)C(=O)N[C@@H](CO)C(=O)OC	Adenosine receptor A3 (ADORA3, Homo sapiens, UniProt P0DMS8)	ligand displacement, radioligand	10 µM	3
CN1CCN(CCCCOc2ccc3occc(=O)c3c2)CC1	Transmembrane protease serine 6	enzyme activity, inhibitor, fluorescence	10 µM	11
O=C(Nc1cccnn1)N1CCN([C@@H]2CCOc3cc(C(F)(F)F)ccc32)CC1	Beta-secretase 1 (BACE1, Homo sapiens, UniProt P56817)	enzyme activity, inhibitor	20 µM	3
Cn1cc(-c2cc(F)cc(N3CCn4c(cc5c4CCCC5)C3=O)c2CO)cc(Nc2ccc(N3CCN(C4COC4)CC3)cn2)c1=O	PAS domain-containing serine/threonine-protein kinase (PASK, Homo sapiens, UniProt Q96RG2)	enzyme activity, inhibitor	0.1 µM	-1
C#Cc1n[nH]c2c(-c3cn(C(C)c4ccccn4)c(=O)[nH]c3=O)cc(F)cc12 (stereo not shown)	Epidermal growth factor receptor (EGFR, Homo sapiens, UniProt P00533)	enzyme activity, inhibitor	1 µM	-3.8
CN1CCN(CCOc2ccc3occc(=O)c3c2)CC1	Transmembrane protease serine 6	enzyme activity, inhibitor, fluorescence	10 µM	6
Cc1ccc2nc(N3C(=O)C(O)=C(C(=O)OC(C)(C)C)C3c3ccc(-c4ccc(Cl)cc4)o3)sc2c1 (stereo not shown)	UDP-N-acetylenolpyruvoylglucosamine reductase (murB, Escherichia coli K-12, UniProt P08373)	enzyme activity, inhibitor	20 µM	46
COCc1c(-c2cc3cc(C)cc(OC)c3s2)c2c(N)ncnn2c1CN1CCNC(=O)C1	Serine/threonine-protein kinase Nek5 (NEK5, Homo sapiens, UniProt Q6P3R8)	cell-free assay, competition with immobilised ligand	1 µM	90.1
CN(CCN1CCC(OC(=O)Nc2ccccc2-c2ccccc2)CC1)C(=O)c1ccc(CN2CCC(C(N)=O)CC2)cc1	AGTR1	ligand displacement, radioligand	1 µM	3
CC(C)N1CCC[C@H]1CNC(=O)c1cn(C2CCCC2)c(=O)c2c1c1ccccc1n2C	NPY1R	ligand displacement, radioligand	10 µM	5
C[C@H](C(=O)N[C@H]1COc2ccccc2[C@@H]1S(C)(=O)=O)c1ccc(F)cc1	AGTR1	cell-free assay	10 µM	-6
CCCCCCCCCCCC(=O)OC[C@@H](COP(=O)(O)OCCNC(=O)c1ccc(Cn2c(=O)[nH]c3c(N)nc(OCCOC)nc32)cc1)OC(=O)CCCCCCCCCCC	NPY1R	ligand displacement, radioligand	10 µM	11
